The text below walks through data of ChEMBL document CHEMBL1138590, “Discovery of novel dihydro-9,10-ethano-anthracene carboxamides as glucocorticoid receptor modulators” (Bioorg Med Chem Lett, 2009).

The structures appear in SMILES notation. pEC50, pKi: −log10 of the molar value. A value given as a limit tells only on which side of the number the result lay.

Assay [1] is described as follows: Selectivity for human recombinant glucocorticoid receptor alpha over androgen receptor.
A short description of assay [2]: Selectivity for human recombinant glucocorticoid receptor alpha over estrogen receptor alpha.
Assay [3] has as its target T1, Glucocorticoid receptor (Homo sapiens, UniProt P04150).
T1 sequence (P04150 whole entry): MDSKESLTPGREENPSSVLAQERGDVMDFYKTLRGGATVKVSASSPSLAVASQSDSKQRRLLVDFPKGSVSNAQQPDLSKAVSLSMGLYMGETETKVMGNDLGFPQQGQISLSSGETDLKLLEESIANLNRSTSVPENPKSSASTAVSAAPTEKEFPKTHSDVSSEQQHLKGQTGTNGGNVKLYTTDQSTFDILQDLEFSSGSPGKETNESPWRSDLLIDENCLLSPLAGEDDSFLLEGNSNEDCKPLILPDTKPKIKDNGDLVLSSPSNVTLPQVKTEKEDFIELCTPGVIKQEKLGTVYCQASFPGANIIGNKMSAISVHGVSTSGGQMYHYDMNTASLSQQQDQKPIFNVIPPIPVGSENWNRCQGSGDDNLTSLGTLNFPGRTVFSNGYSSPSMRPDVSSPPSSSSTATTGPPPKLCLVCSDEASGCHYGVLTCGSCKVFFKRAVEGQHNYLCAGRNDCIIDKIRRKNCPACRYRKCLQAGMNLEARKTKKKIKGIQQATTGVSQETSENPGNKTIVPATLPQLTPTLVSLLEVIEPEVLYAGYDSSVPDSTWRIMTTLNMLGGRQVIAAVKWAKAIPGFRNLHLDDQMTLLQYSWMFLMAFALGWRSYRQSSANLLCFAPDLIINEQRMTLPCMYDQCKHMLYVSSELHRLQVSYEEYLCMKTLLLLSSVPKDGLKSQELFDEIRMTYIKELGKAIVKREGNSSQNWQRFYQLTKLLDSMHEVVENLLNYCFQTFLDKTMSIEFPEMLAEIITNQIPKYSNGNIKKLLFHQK
Description: Transrepression activity at GR in PMA-stimulated human A549 cells assessed as inhibition of AP1 response element-induced luciferase reporter gene activity. Type of assay: cell-based. Background: A reporter such as luciferase makes a cellular process visible.

In assay [4] the target is T1, Glucocorticoid receptor. Description: Agonist activity at GR ligand binding domain expressed in human NP1 cells assessed as glucocorticoid response element transactivation by GAL4 luciferase reporter gene assay. Type of assay: cell-based.
The target of assay [5] is T1, Glucocorticoid receptor. Description: Transrepression activity at GR in IL-1-beta-stimulated human A549 cells assessed as inhibition of NF-kappaB-dependent E-selectin transcription by luciferase reporter gene assay. Type of assay: cell-based.
The target of assay [6] is T1, Glucocorticoid receptor. Briefly: Displacement of FITC-dexamethasone from human recombinant glucocorticoid receptor alpha by fluorescence polarization assay.
Another assay deals with T2, Progesterone receptor (Homo sapiens, UniProt P06401).
T2 sequence (P06401 whole entry): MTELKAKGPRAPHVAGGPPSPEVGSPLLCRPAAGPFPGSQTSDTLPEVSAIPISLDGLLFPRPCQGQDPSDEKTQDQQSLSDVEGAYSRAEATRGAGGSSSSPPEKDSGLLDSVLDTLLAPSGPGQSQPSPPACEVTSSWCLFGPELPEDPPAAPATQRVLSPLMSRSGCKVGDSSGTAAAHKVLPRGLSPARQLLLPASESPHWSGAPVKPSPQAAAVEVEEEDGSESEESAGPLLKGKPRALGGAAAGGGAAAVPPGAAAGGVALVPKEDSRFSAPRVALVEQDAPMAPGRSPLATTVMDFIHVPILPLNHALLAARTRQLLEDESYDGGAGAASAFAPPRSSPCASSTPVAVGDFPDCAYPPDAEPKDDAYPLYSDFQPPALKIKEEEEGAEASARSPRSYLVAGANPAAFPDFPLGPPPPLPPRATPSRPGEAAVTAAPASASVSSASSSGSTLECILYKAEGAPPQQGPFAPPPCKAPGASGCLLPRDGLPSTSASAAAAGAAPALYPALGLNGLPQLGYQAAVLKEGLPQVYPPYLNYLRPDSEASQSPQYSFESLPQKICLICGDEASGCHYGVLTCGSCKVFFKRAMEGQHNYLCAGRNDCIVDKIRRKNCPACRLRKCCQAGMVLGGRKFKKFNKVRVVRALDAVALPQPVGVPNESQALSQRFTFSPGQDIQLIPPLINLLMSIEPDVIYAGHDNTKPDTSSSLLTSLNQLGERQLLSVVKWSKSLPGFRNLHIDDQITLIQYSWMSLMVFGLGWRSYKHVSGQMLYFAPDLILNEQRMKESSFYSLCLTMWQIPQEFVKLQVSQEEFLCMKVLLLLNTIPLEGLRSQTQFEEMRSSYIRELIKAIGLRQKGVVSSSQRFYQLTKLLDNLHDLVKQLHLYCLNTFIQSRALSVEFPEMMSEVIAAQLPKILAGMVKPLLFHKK
Description: Displacement of […] from progesterone receptor by fluorescence polarization assay. A digest of the protocol:
(§1)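 Fluorescence polarization competition binding: the test compound competes with a fluorescently labelled ligand for binding to the full-length receptor or its ligand-binding domain. IC50 is fitted from the polarization signal with a four-parameter logistic equation. Ki is derived by Cheng–Prusoff, Ki = IC50/(1 + ligand concentration/Kd). Values are means of duplicate experiments.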

A further assay addresses T3, Androgen receptor (Homo sapiens, UniProt P10275).
T3 sequence (P10275 whole entry): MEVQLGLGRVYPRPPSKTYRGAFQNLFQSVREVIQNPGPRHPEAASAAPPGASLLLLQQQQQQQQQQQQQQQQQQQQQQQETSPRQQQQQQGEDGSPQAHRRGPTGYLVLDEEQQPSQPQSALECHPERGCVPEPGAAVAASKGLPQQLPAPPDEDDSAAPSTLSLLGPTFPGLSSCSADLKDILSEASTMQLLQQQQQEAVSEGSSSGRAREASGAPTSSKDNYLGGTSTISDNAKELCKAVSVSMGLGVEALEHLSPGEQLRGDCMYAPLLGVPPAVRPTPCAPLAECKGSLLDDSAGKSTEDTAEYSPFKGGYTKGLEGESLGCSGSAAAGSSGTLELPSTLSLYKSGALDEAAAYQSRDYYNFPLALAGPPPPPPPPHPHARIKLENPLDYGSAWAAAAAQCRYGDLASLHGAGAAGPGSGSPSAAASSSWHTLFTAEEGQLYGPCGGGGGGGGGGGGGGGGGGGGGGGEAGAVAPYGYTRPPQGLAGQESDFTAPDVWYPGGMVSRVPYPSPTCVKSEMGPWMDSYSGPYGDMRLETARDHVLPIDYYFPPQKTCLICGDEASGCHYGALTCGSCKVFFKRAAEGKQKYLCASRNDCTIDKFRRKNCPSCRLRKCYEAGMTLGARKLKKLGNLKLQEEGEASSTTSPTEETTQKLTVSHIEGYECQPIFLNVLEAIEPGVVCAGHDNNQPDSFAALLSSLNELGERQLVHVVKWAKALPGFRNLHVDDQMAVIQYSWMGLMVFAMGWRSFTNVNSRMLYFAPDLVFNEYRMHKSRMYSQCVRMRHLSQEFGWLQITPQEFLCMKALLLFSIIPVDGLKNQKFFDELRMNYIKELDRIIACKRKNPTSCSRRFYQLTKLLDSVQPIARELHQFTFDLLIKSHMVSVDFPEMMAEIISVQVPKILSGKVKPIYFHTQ
Description: Displacement of fluorescently labeled ligand from androgen receptor by fluorescence polarization assay.

The target in a further assay is T4, Estrogen receptor (Homo sapiens, UniProt P03372).
T4 sequence (P03372 whole entry): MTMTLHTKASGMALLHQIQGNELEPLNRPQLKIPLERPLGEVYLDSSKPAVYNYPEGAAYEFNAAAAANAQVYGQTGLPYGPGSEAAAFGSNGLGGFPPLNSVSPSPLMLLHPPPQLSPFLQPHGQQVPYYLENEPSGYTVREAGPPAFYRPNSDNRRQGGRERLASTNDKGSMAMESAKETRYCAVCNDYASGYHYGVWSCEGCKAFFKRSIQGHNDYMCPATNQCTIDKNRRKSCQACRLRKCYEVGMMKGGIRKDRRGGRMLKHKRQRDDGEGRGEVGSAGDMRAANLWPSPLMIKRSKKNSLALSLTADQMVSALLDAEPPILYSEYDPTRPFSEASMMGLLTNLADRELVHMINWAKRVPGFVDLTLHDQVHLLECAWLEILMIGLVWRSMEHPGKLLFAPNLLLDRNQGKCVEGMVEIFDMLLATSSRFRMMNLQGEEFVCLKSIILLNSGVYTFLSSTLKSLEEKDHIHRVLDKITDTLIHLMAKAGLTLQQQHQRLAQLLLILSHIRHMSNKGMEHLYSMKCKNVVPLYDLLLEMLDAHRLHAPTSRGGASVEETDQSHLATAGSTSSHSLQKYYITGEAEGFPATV
Description: Displacement of […] from estrogen receptor alpha by fluorescence polarization assay. A digest of the protocol: as §1
(Polarisation of emitted light reports the rotation of a fluorescent probe.)

Assay [7] concerns the target T5, Mineralocorticoid receptor (Homo sapiens) (UniProt P08235).
T5 sequence (whole entry): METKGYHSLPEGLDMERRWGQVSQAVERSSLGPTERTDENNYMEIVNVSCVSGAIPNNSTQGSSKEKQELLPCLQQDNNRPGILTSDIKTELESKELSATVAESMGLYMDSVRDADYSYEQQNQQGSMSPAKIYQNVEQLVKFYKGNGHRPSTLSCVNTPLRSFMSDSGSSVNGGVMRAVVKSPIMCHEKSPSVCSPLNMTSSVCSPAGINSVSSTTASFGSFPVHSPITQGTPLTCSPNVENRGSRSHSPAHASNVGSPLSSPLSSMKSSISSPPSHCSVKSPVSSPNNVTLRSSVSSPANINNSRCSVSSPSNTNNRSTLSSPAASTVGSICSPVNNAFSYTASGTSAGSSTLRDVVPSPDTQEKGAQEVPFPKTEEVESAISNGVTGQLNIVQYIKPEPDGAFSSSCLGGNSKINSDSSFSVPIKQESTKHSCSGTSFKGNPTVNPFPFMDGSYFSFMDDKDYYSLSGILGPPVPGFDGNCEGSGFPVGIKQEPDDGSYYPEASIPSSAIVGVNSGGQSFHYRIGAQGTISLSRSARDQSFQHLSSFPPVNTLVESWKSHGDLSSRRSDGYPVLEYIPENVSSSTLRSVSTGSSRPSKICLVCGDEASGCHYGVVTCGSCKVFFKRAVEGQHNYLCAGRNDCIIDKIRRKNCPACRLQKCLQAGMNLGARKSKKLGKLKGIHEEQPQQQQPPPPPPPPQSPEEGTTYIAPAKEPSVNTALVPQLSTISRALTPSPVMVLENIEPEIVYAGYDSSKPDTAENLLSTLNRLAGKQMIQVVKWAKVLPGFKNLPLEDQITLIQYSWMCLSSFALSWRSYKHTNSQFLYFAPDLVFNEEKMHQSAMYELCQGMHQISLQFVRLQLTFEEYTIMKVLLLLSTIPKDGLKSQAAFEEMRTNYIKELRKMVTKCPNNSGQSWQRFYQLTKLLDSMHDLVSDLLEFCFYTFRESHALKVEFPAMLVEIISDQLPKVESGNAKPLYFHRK
Briefly: Antagonist activity at mineralocorticoid receptor in human A549 cells assessed as inhibition of 1.25 nM aldosterone-induced effect at 0.1 uM. Type of assay: functional, cell-based.

The nature of assay [8]: Selectivity for human recombinant glucocorticoid receptor alpha over progesterone receptor.

Consider `CC1(C(=O)Nc2nccs2)CC2c3ccccc3C1c1ccccc12` (configuration not stated), for which the fold change (FC) in [1] and in [2] was > 1000 each time. The pEC50 – broadly, −log10 of the EC50, conventionally taken in molar units – was 6.57 on Glucocorticoid receptor [3], < 5.00 on Glucocorticoid receptor [4] and 7.51 at Glucocorticoid receptor [5]. Also, on Glucocorticoid receptor [6], the pKi (in general, the negative decadic logarithm of the Ki, by convention in mol/L) is 8.54.

Take `Cc1cnc(NC(=O)C2(C)CC3c4ccccc4C2c2ccccc23)s1` (single isomer, unassigned; isomer A) [listing 1 of 2 here]: the pKi at Progesterone receptor was < 5.00; at Androgen receptor, < 5.00; at Glucocorticoid receptor [6], 8.39; at Estrogen receptor, < 5.30. The pEC50 at Glucocorticoid receptor [3] is 6.46.

For `Cc1cnc(NC(=O)C2(C)CC3c4ccccc4C2c2ccccc23)s1` (single isomer, unassigned; isomer A) [listing 2 of 2 here], the inhibition – broadly, how much of the control response was suppressed – in assay [7] amounted to 5%. Also, in assay [8], the fold change (FC) is > 2500.

As for `CC12CC(C)(C(=O)Nc3nccs3)C(c3ccccc31)c1ccccc12` (stereo in doubt; 17a), the pKi was 7.51 on Progesterone receptor, 5.54 on Androgen receptor, 9.00 on Glucocorticoid receptor [6] and < 5.30 at Estrogen receptor. The pEC50 at Glucocorticoid receptor [3] was 8.28; on Glucocorticoid receptor [4], 6.93; at Glucocorticoid receptor [5], 8.85.

On to `CC12CC(C)(C(=O)Nc3nncs3)C(c3ccccc31)c1ccccc12` (single isomer, unassigned; isomer A), for which the pKi is 7.46 at Progesterone receptor, 5.03 on Androgen receptor, 8.89 at Glucocorticoid receptor [6] and < 5.30 at Estrogen receptor. Also, the pEC50 on Glucocorticoid receptor [3] is 7.94; at Glucocorticoid receptor [4], 6.96; on Glucocorticoid receptor [5], 8.08.
